# An excerpt weighted towards active compounds, which were near 2.2% of everything screened.
# NR2E3 ag-1 = human photoreceptor-specific nuclear receptor agonism. inhibition of corepressor binding, % at 3.98 µM. CHO-S Gal4-NCOR/VP16-NR2E3 two-hybrid, luciferase. actives 0.35% (n = 360,000). Q9Y5X4;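 active = inhibition above the mean of all tested compounds plus 3 SD, cut at about 70% in these data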;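 note: 0% = DMSO with NR2E3 transfected cells and 100% = cells lacking NR2E3 construct; higher means lower luciferase signal from less NR2E3 corepressor binding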
# Target sequence (Q9Y5X4 whole entry, looked up, the tested form may be a part): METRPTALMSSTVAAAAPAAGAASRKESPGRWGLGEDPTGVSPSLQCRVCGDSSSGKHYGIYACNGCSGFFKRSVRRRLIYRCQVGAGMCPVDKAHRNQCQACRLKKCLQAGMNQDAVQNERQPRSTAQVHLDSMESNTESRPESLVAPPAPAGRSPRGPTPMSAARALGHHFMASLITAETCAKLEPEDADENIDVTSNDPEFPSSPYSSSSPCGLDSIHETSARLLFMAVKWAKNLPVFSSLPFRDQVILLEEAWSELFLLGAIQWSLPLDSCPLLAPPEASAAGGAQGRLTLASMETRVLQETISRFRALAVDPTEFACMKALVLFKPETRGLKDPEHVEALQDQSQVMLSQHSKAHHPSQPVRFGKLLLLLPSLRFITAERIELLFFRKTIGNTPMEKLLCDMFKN
# GalR3 antag = human GalR3 antagonism. O60755. HEK293 GalR3-CNG cAMP membrane potential fluorescence; galR3 body fused to GalR1 C-terminus. inhibition, % at 3 µM. actives 0.44% (n = 360,000). AID 651719;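 active = inhibition above the screen-wide average plus 3 SD, cut at about 13% in these data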;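 note: forskolin and galanin both at EC90 stimulate the cells; cAMP rise reported by CNG channel membrane potential dye signal; 0% = forskolin plus galanin with DMSO and 100% = forskolin alone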
# NR2E3 ag-2 = NR2E3 (human) agonism; GST-NR2E3/biotin-RetCOR TR-FRET, 1536-well; inhibition of corepressor binding, % at 4.78 µM; actives 0.12% (n = 320,000); AID 2300;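 active = percent inhibition above the cutoff of mean plus 3 SD of all tested compounds, set per screening campaign, cut at about 20% in these data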;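 note: 0% = DMSO wells and 100% = biotin wells as full block of FRET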
#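 Material: NR2E3–RetCOR corepressor complex / Amount: 1.35 nM GST-NR2E3 / Medium: Tris pH 7.5 / Compound: single nominal compound dose of 4.8 µM / Incubation: 5 h at 4 °C / Technique: TR-FRET, Eu(K)-anti-GST donor, streptavidin-D2 acceptor, ex 340, em 617/671 nm / Read-out basis: percent loss of FRET ratio relative to control wells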
# HIV Env fusion = HIV envelope-mediated fusion inhibition; HeLa-JRFL Env/CEM21 cell fusion, luciferase; inhibition, % at 12.3 µM; actives 1.1% (n = 360,000); AID 651610;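 active = mean replicate inhibition score of at least 50 and every replicate individually at or above 50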;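 note: 0% = plate neutral controls and 100% = maraviroc near 300 nM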
# FXN GAA850 act = frataxin GAA850 promoter activation; HEK293 lucGAA850 FXN promoter luciferase reporter, 24 h; percent of 10 µM SAHA response; activation, % at 6 µM; actives 0.56% (n = 360,000);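 active = activation above the average of all compounds screened plus 3 SD, cutoff fixed separately per campaign, cut at about 7.5% in these data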;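 note: 0% = DMSO wells and 100% = 10 µM SAHA wells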
# V-ATPase pH = regulators of yeast V-ATPase proton transport | S. cerevisiae, pHLuorin cytosolic pH fluorescence | response, % at 10 µM | actives 0.37% (n = 350,000); in the data active = response mostly above about 7.3%, no sharp cut-off; inactive = mostly below about 5.4%; note: actives read high
# GalR3 antag conf = GalR3 (human) antagonism, confirmation; shares compounds with GalR3 antag; HEK293 GalR3 CNG cAMP biosensor, membrane potential fluorescence; galR3 fused to GalR1 carboxy tail; challenged with forskolin and galanin at EC90; inhibition, % at 3 µM; actives 59% (n = 1,600); AID 652245;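 active = inhibition above the primary screen's cutoff, the mean inhibition of all screened compounds plus 3 SD, cut at about 13% in these data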;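 note: 0% = forskolin plus galanin and 100% = forskolin alone with DMSO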
# HEK-CNG parental = counter-screen for GalR3 antagonists: nonspecific agonists in parental HEK-CNG cells; shares compounds with GalR3 antag; HEK293-CNG parental cells, cAMP membrane potential fluorescence; normalised: DMSO wells 0%, forskolin wells 100%; activation, % at 3 µM; AID 652268; actives 10% (n = 1,600); in the data active = activation above about 1.3%
# * hit, by the source's call; / = no result shown; [ ] = another dose, or the depositor's remark.
SMILES,NR2E3 ag-1,GalR3 antag,NR2E3 ag-2,HIV Env fusion,FXN GAA850 act,V-ATPase pH,GalR3 antag conf,HEK-CNG parental
Cc1cccc(-n2c(Cn3nc(C)c([N+](=O)[O-])c3C)n[nH]c2=S)c1,-12,17*,3,/,-1,1,5,0
CCCCNC(=O)COC(=O)c1ccccc1F,-33,19*,1,4,1,0,2,0
C[C@@H]1CN([C@H](C)CO)C(=O)c2ccccc2-c2ccccc2CO[C@H]1CN(C)C(=O)Nc1cccc(C(F)(F)F)c1,/,/,/,35[16.7 µM],/,/,/,/
CC(C)C(=O)Nc1ccc2c(c1)C(=O)N(C)[C@@H]1CC[C@@H](CC(=O)N[C@@H](C)c3ccccc3)O[C@@H]1CO2,/,/,/,20[16.7 µM],/,/,/,/
COc1ccc(OC)c2[nH]c(=O)c(CCNC(=O)COc3ccccc3)cc12,9,22*,0,/,2,-1,20*,0
CN1C(=O)c2cc(NC(=O)C3CCOCC3)ccc2OC[C@H]2O[C@H](CC(=O)O)CC[C@H]21,/,/,/,-15[16.7 µM],/,/,/,/
CCOc1ccc(N(CC(=O)NCCCOC)S(C)(=O)=O)cc1,-6,-4,4,/,-4,-4,/,/
O=C(C[C@H]1CC[C@H]2[C@@H](COC[C@H](O)CN2S(=O)(=O)c2ccc(F)cc2)O1)NCC1CCCCC1,/,/,/,6[16.7 µM],/,/,/,/
COCC(=O)Nc1ccc2c(c1)[C@@H]1C[C@H](CC(=O)NCc3ccccn3)O[C@H](CO)[C@@H]1O2,/,/,/,-5[16.7 µM],/,/,/,/
O=C(O)CNc1ncccc1[N+](=O)[O-],-15,17*,-1,-4,2,3,-1,0
CCOc1ccccc1NC(=O)c1ccc(NC(=O)c2ccco2)cc1,-6,/,-1,/,3,7,6,-1
COc1cccc(-c2cn(CC[C@@H]3CC[C@H](NC(=O)CC4CC4)[C@H](CO)O3)nn2)c1,/,/,/,-1[16.7 µM],/,/,/,/
Cc1ccc(S(=O)(=O)NCC[C@@H]2CC[C@@H](NC(=O)Nc3ccccc3F)[C@@H](CO)O2)cc1,/,/,/,-4[16.7 µM],/,/,/,/
Cc1ccccc1S(=O)(=O)N1C(c2ccc(Cl)cc2)CC=C(C(=O)O)C1c1cccc(Cl)c1 (stereo not given),/,-5,/,7,/,/,/,/
CC(C)OCCCNC(=O)C1CCC(CNS(=O)(=O)c2ccccc2)CC1 (stereo not given),14,26*,-1,-2,-2,1,4,0
CO[C@@H]1CN(C)C(=O)c2cc(NC(C)=O)ccc2OC[C@H](C)N(Cc2cncnc2)C[C@@H]1C,/,/,/,18[16.7 µM],/,/,/,/
Cc1ccc(S(=O)(=O)N2CCN(C)CC2)cc1-c1nnc2c3ccccc3c(C)nn12,5,40*,4,-35,2,2,49*,1
C[C@H](CO)N1C[C@H](C)[C@H](CN(C)C(=O)Nc2cccc3ccccc23)Oc2c(NC(=O)Nc3ccc4c(c3)OCO4)cccc2C1=O,/,/,/,-62[16.7 µM],/,/,/,/
CC(C)NC(=O)N(C)C[C@@H]1Oc2cc(Br)ccc2S(=O)(=O)N([C@@H](C)CO)C[C@@H]1C,/,/,/,11[16.7 µM],/,/,/,/
COc1ccc(NC(=O)C2(C)CCN2Cc2ccc(SC)cc2)cc1OC (stereo not given),7,-7,/,36,3,/,/,/
CCN(CC)S(=O)(=O)c1ccc(O)c(NC(=O)c2ccc(N3CCOCC3)c([N+](=O)[O-])c2)c1,2,23*,0,18,3,0,11,0
COc1cc(/C=C/C2=NNC(=O)CC2)cc(OC)c1OC,-1,20*,-2,73*,3,5,16*,0
O=C(NCCc1ccc(Cl)cc1)c1ccc2nc(N3CCOCC3)sc2c1,-30,16*,1,9,0,-1,19*,0
Clc1cccc(CNCCNCc2cccc(Cl)c2)c1,-3,22*,-2,-12,3,-2,12,2.5*
N#C/C(=N\Nc1ccccc1Cl)C(=O)c1ccccc1,47,-3,-1,-72,2,-2,/,/

# Assay outcomes from PubChem BioAssay.
